Data set [1] is described as follows: folding enthalpy; higher = less favourable; fluorescence melt of hairpins on a sequencing array, two-state fit. The conditions noted are these: sodium 0.088 M. The essentials:
(§1)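 In 50 mM Na-HEPES pH 8.0 containing 25 mM NaCl, hairpins from the library on a sequenced MiSeq flow cell were imaged for Cy3 fluorescence at 2.5 °C steps up to 60 °C, with Cy3 and quencher oligos annealed. After normalisation to pre-quench Cy3 and to control constructs, two-state fits with bootstrapping gave melting temperature and folding enthalpy. Four replicates were combined by inverse-variance weighting, and fitted temperatures were shifted up by 9.35 °C to match UV melts.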

Data set [2] is described as follows: melting temperature; fluorescence melt of hairpins on a sequencing array, two-state fit, raised by 9.35 °C to match UV melts. The conditions noted are these: sodium 0.088 M. The essentials: as §1

Take GCTTACGAAAGTAAAGC ((((((....))).))): the folding enthalpy in data set [1] was -99.7 kJ/mol. Further, the Tm in data set [2] turned out to be 49.6 °C.

In the case of GCTTACGAAAGTAGAAGC ((((((....)))..))), the folding enthalpy in data set [1] is -102 kJ/mol. The Tm in data set [2] was 38.2 °C.

Consider GCTTACGAAAGTATAAGC ((((((....)))..))), for which the folding enthalpy in data set [1] was -120 kJ/mol. In addition, the Tm in data set [2] came to 38.3 °C.

For GCTTACGGAAACGTAGGC ((.((((....)))).)), the folding enthalpy in data set [1] is -114 kJ/mol. Moreover, the Tm in data set [2] was 50 °C.

As for GCTTAGCGAAAGCAATGC ((.(.((....)).).)), the folding enthalpy in data set [1] is -48.9 kJ/mol. The Tm in data set [2] worked out at 31.9 °C.

On to GCTTAGCGAAAGCACAGC (((..((....))..))), for which the folding enthalpy in data set [1] was -65.9 kJ/mol. Besides, the Tm in data set [2] is 38.6 °C.

For the sequence GCTTAGCGAAAGCCAGGC ((.(.((....)).).)), in data set [1], the folding enthalpy is -52.7 kJ/mol. In data set [2], the Tm turned out to be 34.5 °C.

On to GCTTAGCGAAAGCGAAGC ((((.((....)).)))), for which the folding enthalpy in data set [1] was -93.8 kJ/mol. In data set [2], the Tm came to 60.8 °C.

GCTTAGCGAAAGCGATGC ((.(.((....)).).)): in data set [1], the folding enthalpy was -78 kJ/mol. In data set [2], the Tm turned out to be 59.5 °C.

Regarding GCTTAGCGAAAGCGCAGC (((..((....))..))), the folding enthalpy in data set [1] is -73.4 kJ/mol. Also, the Tm in data set [2] worked out at 46.9 °C.

GCTTAGCGAAAGCTCAGC (((.(((....))).))): the folding enthalpy in data set [1] was -141 kJ/mol. Also, in data set [2], the Tm worked out at 49.1 °C.

Turning to GCTTAGCGAAAGCTGAGC (((.(((....))).))), the folding enthalpy in data set [1] was -191 kJ/mol. For the same sequence, in data set [2], the Tm was found to be 57.6 °C.

As to GCTTAGCGAAAGCTGCGC ((..(((....)))..)), the folding enthalpy in data set [1] was -80.8 kJ/mol. The Tm in data set [2] is 54.9 °C.

On to GCTTAGCGAAAGCTGGGC ((..(((....)))..)), for which the folding enthalpy in data set [1] was -84 kJ/mol. For the same sequence, in data set [2], the Tm came to 51.8 °C.

As to GCTTAGCGAAAGCTGTGC ((..(((....)))..)), in data set [1], the folding enthalpy was -68.6 kJ/mol. Further, the Tm in data set [2] is 39.7 °C.

On to GCTTAGTCGAAAGACAGC (((..(((....)))))), for which the folding enthalpy in data set [1] is -72 kJ/mol. Also, the Tm in data set [2] worked out at 40.3 °C.

Regarding GCTTATCGAAAGATGAGC (((.(((....))).))), the folding enthalpy in data set [1] is -229 kJ/mol. Also, in data set [2], the Tm turned out to be 50.6 °C.

Turning to GCTTATCGAAAGATTAGC (((.(((....))).))), the folding enthalpy in data set [1] is -150 kJ/mol. Also, the Tm in data set [2] was 44.8 °C.

Take GCTTATGGAAACGTAAGC (((((.(....).))))): the folding enthalpy in data set [1] is -184 kJ/mol. Further, the Tm in data set [2] came to 45.1 °C.

On to GCTTCAGGAAACCGAAGC (((((.(....).))))), for which the folding enthalpy in data set [1] is -150 kJ/mol. Also, the Tm in data set [2] came to 46.3 °C.

As to GCTTCCCCGAAAGGGAGC (((..(((....)))))), the folding enthalpy in data set [1] is -80.4 kJ/mol. Moreover, the Tm in data set [2] came to 46.6 °C.

Consider GCTTCCGAAAGGAAAGC ((((((....))).))), for which the folding enthalpy in data set [1] was -162 kJ/mol. Also, the Tm in data set [2] came to 54.3 °C.

GCTTCCGAAAGGACTAGC ((((((....)))..))): the folding enthalpy in data set [1] is -67.8 kJ/mol. The Tm in data set [2] came out at 35.7 °C.

For the sequence GCTTCCGAAAGGAGAAGC ((((((....)))..))), the folding enthalpy in data set [1] was -107 kJ/mol. Further, the Tm in data set [2] was 45.7 °C.

As to GCTTCCGAAAGGATCAGC ((((((....)))..))), in data set [1], the folding enthalpy is -90.7 kJ/mol. Further, in data set [2], the Tm was found to be 34 °C.

Consider GCTTCCTCGAAAGAGAGC (((..(((....)))))), for which, in data set [1], the folding enthalpy is -53.3 kJ/mol. Further, in data set [2], the Tm is 28.9 °C.

As for GCTTCGCGAAAGCAAAGC ((((.((....)).)))), the folding enthalpy in data set [1] was -99.6 kJ/mol. In addition, in data set [2], the Tm worked out at 57.3 °C.

Take GCTTCGCGAAAGCCACGC ((.(.((....)).).)): the folding enthalpy in data set [1] was -33.6 kJ/mol. In addition, in data set [2], the Tm was found to be 27.8 °C.

Regarding GCTTCGCGAAAGCCTAGC (((..((....))..))), in data set [1], the folding enthalpy was -61.6 kJ/mol. In addition, in data set [2], the Tm amounted to 37.4 °C.

Turning to GCTTCGCGAAAGCGAGC (((.(((....)))))), the folding enthalpy in data set [1] was -65.1 kJ/mol. For the same sequence, the Tm in data set [2] stood at 61.4 °C.

For the sequence GCTTCGCGAAAGCGCTGC ((..(((....)))..)), the folding enthalpy in data set [1] was -95.8 kJ/mol. Moreover, in data set [2], the Tm is 41.4 °C.

Turning to GCTTCGCGAAAGCGGTGC ((..(((....)))..)), in data set [1], the folding enthalpy is -61.1 kJ/mol. Also, the Tm in data set [2] is 49.3 °C.

GCTTCGCGAAAGCGTGGC ((..(((....)))..)): the folding enthalpy in data set [1] is -72.6 kJ/mol. In addition, in data set [2], the Tm stood at 53.3 °C.

For GCTTCGCGAAAGCTAGGC ((.(.((....)).).)), the folding enthalpy in data set [1] is -72.4 kJ/mol. Moreover, the Tm in data set [2] was 35.2 °C.

GCTTCGGGAAACCGGAGC (((.(((....))).))): the folding enthalpy in data set [1] is -173 kJ/mol. The Tm in data set [2] stood at 56.5 °C.

For the sequence GCTTCTCGAAAGAGGAGC (((.(((....))).))), in data set [1], the folding enthalpy is -151 kJ/mol. Moreover, the Tm in data set [2] turned out to be 56.1 °C.

For the origin of these results see the array DNA melting data of Ke et al. (doi:10.1101/2024.01.08.574731).
